Results from ChEMBL document CHEMBL1151428, “Capability of 11 antipneumococcal antibiotics to select for resistance by multistep and single-step methodologies” (2007).
Values after ≈ are worked out from the molar mass of the structure shown.

Columns and labels:
Format in all cases: functional
Streptococcus pneumoniae [1] = experiment: Antimicrobial activity against drug-resistant Streptococcus pneumoniae isolate 24 after 50 passages with moxifloxacin measured after 10 antibiotic-free subculture by multi-step resistance selection technique
Outline: (§1)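 Mutants selected by daily broth passage in subinhibitory drug in cation-adjusted Mueller-Hinton broth with 5% lysed horse blood. Stability was tested by 10 daily passages on blood agar without antibiotic, then macrodilution MIC.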

Streptococcus pneumoniae [2] = experiment: Antimicrobial activity against drug-resistant Streptococcus pneumoniae isolate 24 after 14 passages with Telithromycin measured after 10 antibiotic-free subculture by multi-step resistance selection technique; outline: as §1
Streptococcus pneumoniae [3] = experiment: Antimicrobial activity against drug-resistant Streptococcus pneumoniae isolate 24 by NCCLS M7-A7 method
Streptococcus pneumoniae [4] = experiment: Antimicrobial activity against drug-resistant Streptococcus pneumoniae isolate 1635 after 49 passages with clarithromycin measured after 10 antibiotic-free subculture by multi-step resistance selection technique
Streptococcus pneumoniae [5] = experiment: Antimicrobial activity against drug-resistant Streptococcus pneumoniae isolate 1635 after 14 passages with azithromycin measured after 10 antibiotic-free subculture by multi-step resistance selection technique; outline: as §1
Streptococcus pneumoniae [6] = experiment: Antimicrobial activity against drug-resistant Streptococcus pneumoniae isolate 1635 after 14 passages by multi-step resistance selection technique
Outline: (§2)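 Daily serial passage in subinhibitory drug levels in 1 ml cation-adjusted Mueller-Hinton broth with 5% lysed horse blood; fresh broth for tigecycline. Each day, 10 μl were taken from the tube one to two dilutions below the MIC whose turbidity matched the growth control, and used to set the next MIC. […] MIC by macrodilution.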

Streptococcus pneumoniae [7] = experiment: Antimicrobial activity against drug-resistant Streptococcus pneumoniae isolate 1635 by NCCLS M7-A7 method
Streptococcus pneumoniae [8] = experiment: Antimicrobial activity against drug-resistant Streptococcus pneumoniae isolate 3243 after 20 passages with moxifloxacin measured after 10 antibiotic-free subculture by multi-step resistance selection technique; outline: as §1
Streptococcus pneumoniae [9] = experiment: Antimicrobial activity against drug-resistant Streptococcus pneumoniae isolate 3243 after 41 passages with clarithromycin measured after 10 antibiotic-free subculture by multi-step resistance selection technique
Streptococcus pneumoniae [10] = experiment: Antimicrobial activity against drug-resistant Streptococcus pneumoniae isolate 3243 after 33 passages with azithromycin measured after 10 antibiotic-free subculture by multi-step resistance selection technique; outline: as §1
Streptococcus pneumoniae [11] = experiment: Antimicrobial activity against drug-resistant Streptococcus pneumoniae isolate 3243 after 29 passages with Telithromycin measured after 10 antibiotic-free subculture by multi-step resistance selection technique; outline: as §1
Streptococcus pneumoniae [12] = experiment: Antimicrobial activity against drug-resistant Streptococcus pneumoniae isolate 3243 after 33 passages by multi-step resistance selection technique; outline: as §2
Streptococcus pneumoniae [13] = experiment: Antimicrobial activity against drug-resistant Streptococcus pneumoniae isolate 3243 by NCCLS M7-A7 method
Streptococcus pneumoniae [14] = experiment: Antimicrobial activity against drug-resistant Streptococcus pneumoniae isolate 3676 after 50 passages with moxifloxacin measured after 10 antibiotic-free subculture by multi-step resistance selection technique
Streptococcus pneumoniae [15] = experiment: Antimicrobial activity against drug-resistant Streptococcus pneumoniae isolate 3274 after 48 passages with Telithromycin measured after 10 antibiotic-free subculture by multi-step resistance selection technique; outline: as §1
Streptococcus pneumoniae [16] = experiment: Antimicrobial activity against drug-resistant Streptococcus pneumoniae isolate 3274 after 50 passages by multi-step resistance selection technique
Outline: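 Daily serial passage in subinhibitory drug levels in 1 ml cation-adjusted Mueller-Hinton broth with 5% lysed horse blood; fresh broth for tigecycline. Each day, 10 μl were taken from the tube one to two dilutions below the MIC whose turbidity matched the growth control, and used to set the next MIC. MIC by macrodilution.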

Streptococcus pneumoniae [17] = experiment: Antimicrobial activity against drug-resistant Streptococcus pneumoniae isolate 3274 by NCCLS M7-A7 method
Streptococcus pneumoniae [18] = experiment: Antimicrobial activity against drug-resistant Streptococcus pneumoniae isolate 2527 after 14 passages with gemifloxacin measured after 10 antibiotic-free subculture by multi-step resistance selection technique; outline: as §1
Streptococcus pneumoniae [19] = experiment: Antimicrobial activity against drug-resistant Streptococcus pneumoniae isolate 2527 after 20 passages with azithromycin measured after 10 antibiotic-free subculture by multi-step resistance selection technique; outline: as §1
Streptococcus pneumoniae [20] = experiment: Antimicrobial activity against drug-resistant Streptococcus pneumoniae isolate 2527 after 20 passages by multi-step resistance selection technique
Streptococcus pneumoniae [21] = experiment: Antimicrobial activity against drug-resistant Streptococcus pneumoniae isolate 2527 by NCCLS M7-A7 method
Streptococcus pneumoniae [22] = experiment: Antimicrobial activity against drug-resistant Streptococcus pneumoniae isolate 3665 after 50 passages by multi-step resistance selection technique
Outline: (§3)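 Daily serial passage in broth at subinhibitory drug levels: 1 ml cation-adjusted Mueller-Hinton broth with 5% lysed horse blood; fresh broth for tigecycline. Each day 10 μl inoculum taken from the tube one to two dilutions below MIC matching growth-control turbidity, used to set next MIC. Continued until ≥8-fold MIC rise, minimum 14, maximum 50 passages; MIC read by macrodilution.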

Streptococcus pneumoniae [23] = experiment: Antimicrobial activity against drug-resistant Streptococcus pneumoniae isolate 3665 by NCCLS M7-A7 method
Streptococcus pneumoniae [24] = experiment: Antimicrobial activity against drug-resistant Streptococcus pneumoniae isolate 1077 after 49 passages with clindamycin measured after 10 antibiotic-free subculture by multi-step resistance selection technique
Streptococcus pneumoniae [25] = experiment: Antimicrobial activity against drug-resistant Streptococcus pneumoniae isolate 1077 after 29 passages with azithromycin measured after 10 antibiotic-free subculture by multi-step resistance selection technique; outline: as §1
Streptococcus pneumoniae [26] = experiment: Antimicrobial activity against drug-resistant Streptococcus pneumoniae isolate 1077 after 15 passages with Telithromycin measured after 10 antibiotic-free subculture by multi-step resistance selection technique; outline: as §1
Streptococcus pneumoniae [27] = experiment: Antimicrobial activity against drug-resistant Streptococcus pneumoniae isolate 1077 after 29 passages by multi-step resistance selection technique; outline: as §2
Streptococcus pneumoniae [28] = experiment: Antimicrobial activity against drug-resistant Streptococcus pneumoniae isolate 1077 by NCCLS M7-A7 method
Streptococcus pneumoniae [29] = experiment: Antimicrobial activity against drug-resistant Streptococcus pneumoniae isolate 1076 after 35 passages with moxifloxacin measured after 10 antibiotic-free subculture by multi-step resistance selection technique; outline: as §1
Streptococcus pneumoniae [30] = experiment: Antimicrobial activity against drug-resistant Streptococcus pneumoniae isolate 1076 after 14 passages with Telithromycin measured after 10 antibiotic-free subculture by multi-step resistance selection technique; outline: as §1
Streptococcus pneumoniae [31] = experiment: Antimicrobial activity against drug-resistant Streptococcus pneumoniae isolate 1076 by NCCLS M7-A7 method
Streptococcus pneumoniae [32] = experiment: Antimicrobial activity against drug-resistant Streptococcus pneumoniae isolate 3009 after 19 passages with moxifloxacin measured after 10 antibiotic-free subculture by multi-step resistance selection technique; outline: as §1
Streptococcus pneumoniae [33] = experiment: Antimicrobial activity against drug-resistant Streptococcus pneumoniae isolate 3009 after 18 passages with levofloxacin measured after 10 antibiotic-free subculture by multi-step resistance selection technique; outline: as §1
Streptococcus pneumoniae [34] = experiment: Antimicrobial activity against drug-resistant Streptococcus pneumoniae isolate 3009 after 21 passages with gemifloxacin measured after 10 antibiotic-free subculture by multi-step resistance selection technique; outline: as §1
Streptococcus pneumoniae [35] = experiment: Antimicrobial activity against drug-resistant Streptococcus pneumoniae isolate 3009 after 25 passages with clarithromycin measured after 10 antibiotic-free subculture by multi-step resistance selection technique
Streptococcus pneumoniae [36] = experiment: Antimicrobial activity against drug-resistant Streptococcus pneumoniae isolate 3009 by NCCLS M7-A7 method
Streptococcus pneumoniae [37] = experiment: Antimicrobial activity against drug-resistant Streptococcus pneumoniae isolate 1635 after 14 passages with clindamycin measured after 10 antibiotic-free subculture by multi-step resistance selection technique
Streptococcus pneumoniae [38] = experiment: Antimicrobial activity against drug-resistant Streptococcus pneumoniae isolate 37 by NCCLS M7-A7 method
Streptococcus pneumoniae [39] = experiment: Antimicrobial activity against drug-resistant Streptococcus pneumoniae isolate 37 after 14 passages with Telithromycin measured after 10 antibiotic-free subculture by multi-step resistance selection technique
Streptococcus pneumoniae [40] = experiment: Antimicrobial activity against drug-resistant Streptococcus pneumoniae isolate 3413 by NCCLS M7-A7 method
Streptococcus pneumoniae [41] = experiment: Antimicrobial activity against drug-resistant Streptococcus pneumoniae isolate 3413 after 30 passages with Telithromycin measured after 10 antibiotic-free subculture by multi-step resistance selection technique; outline: as §1
Streptococcus pneumoniae [42] = experiment: Antimicrobial activity against drug-resistant Streptococcus pneumoniae isolate 3676 after 44 passages with clarithromycin measured after 10 antibiotic-free subculture by multi-step resistance selection technique
Streptococcus pneumoniae [43] = experiment: Antimicrobial activity against drug-resistant Streptococcus pneumoniae isolate 3676 after 14 passages with Telithromycin measured after 10 antibiotic-free subculture by multi-step resistance selection technique
Streptococcus pneumoniae [44] = experiment: Antimicrobial activity against drug-resistant Streptococcus pneumoniae isolate 3676 after 50 passages by multi-step resistance selection technique; outline: as §3
Streptococcus pneumoniae [45] = experiment: Antimicrobial activity against drug-resistant Streptococcus pneumoniae isolate 3676 by NCCLS M7-A7 method
Streptococcus pneumoniae [46] = experiment: Antimicrobial activity against drug-resistant Streptococcus pneumoniae isolate 3665 after 38 passages with moxifloxacin measured after 10 antibiotic-free subculture by multi-step resistance selection technique
Streptococcus pneumoniae [47] = experiment: Antimicrobial activity against drug-resistant Streptococcus pneumoniae isolate 3665 after 26 passages with clarithromycin measured after 10 antibiotic-free subculture by multi-step resistance selection technique
Streptococcus pneumoniae [48] = experiment: Antimicrobial activity against drug-resistant Streptococcus pneumoniae isolate 3665 after 14 passages with Telithromycin measured after 10 antibiotic-free subculture by multi-step resistance selection technique

## CC[C@H]1OC(=O)[C@H](C)[C@@H](O[C@H]2C[C@@](C)(OC)[C@@H](O)[C@H](C)O2)[C@H](C)[C@@H](O[C@@H]2O[C@H](C)C[C@H](N(C)C)[C@H]2O)[C@](C)(O)C[C@@H](C)CN(C)[C@H](C)[C@@H](O)[C@]1(C)O [AZITHROMYCIN]
Streptococcus pneumoniae [1]
  MIC: > 64 µg/mL
Streptococcus pneumoniae [2]
  MIC: > 64 µg/mL
Streptococcus pneumoniae [3]
  MIC: > 64 µg/mL
Streptococcus pneumoniae [4]
  MIC: > 64 µg/mL
Streptococcus pneumoniae [5]
  MIC: > 64 µg/mL
Streptococcus pneumoniae [6]
  MIC: > 64 µg/mL
Streptococcus pneumoniae [7]
  MIC: 2 µg/mL (≈ 2.67 µM)
Streptococcus pneumoniae [8]
  MIC: 0.016 µg/mL (≈ 0.0214 µM)
Streptococcus pneumoniae [9]
  MIC: 1 µg/mL (≈ 1.34 µM)
Streptococcus pneumoniae [10]
  MIC: 0.5 µg/mL (≈ 0.668 µM)
Streptococcus pneumoniae [11]
  MIC: > 64 µg/mL
Streptococcus pneumoniae [12]
  MIC: 0.25 µg/mL (≈ 0.334 µM)
Streptococcus pneumoniae [13]
  MIC: 0.03 µg/mL (≈ 0.0401 µM)
Streptococcus pneumoniae [14]
  MIC: 4 µg/mL (≈ 5.34 µM)
Streptococcus pneumoniae [15]
  MIC: 1 µg/mL (≈ 1.34 µM)
Streptococcus pneumoniae [16]
  MIC: 0.008 µg/mL (≈ 0.0107 µM)
Streptococcus pneumoniae [17]
  MIC: 0.008 µg/mL (≈ 0.0107 µM)
Streptococcus pneumoniae [18]
  MIC: 0.03 µg/mL (≈ 0.0401 µM)
Streptococcus pneumoniae [19]
  MIC: 4 µg/mL (≈ 5.34 µM)
Streptococcus pneumoniae [20]
  MIC: 4 µg/mL (≈ 5.34 µM)
Streptococcus pneumoniae [21]
  MIC: 0.016 µg/mL (≈ 0.0214 µM)
Streptococcus pneumoniae [22]
  MIC: 16 µg/mL (≈ 21.4 µM)
Streptococcus pneumoniae [23]
  MIC: 8 µg/mL (≈ 10.7 µM)
Streptococcus pneumoniae [24]
  MIC: > 64 µg/mL
Streptococcus pneumoniae [25]
  MIC: > 64 µg/mL
Streptococcus pneumoniae [26]
  MIC: > 64 µg/mL
Streptococcus pneumoniae [27]
  MIC: > 64 µg/mL
Streptococcus pneumoniae [28]
  MIC: 0.03 µg/mL (≈ 0.0401 µM)
Streptococcus pneumoniae [29]
  MIC: > 64 µg/mL
Streptococcus pneumoniae [30]
  MIC: > 64 µg/mL
Streptococcus pneumoniae [31]
  MIC: > 64 µg/mL
Streptococcus pneumoniae [32]
  MIC: > 64 µg/mL
Streptococcus pneumoniae [33]
  MIC: > 64 µg/mL
Streptococcus pneumoniae [34]
  MIC: > 64 µg/mL
Streptococcus pneumoniae [35]
  MIC: > 64 µg/mL
Streptococcus pneumoniae [36]
  MIC: > 64 µg/mL
Streptococcus pneumoniae [37]
  MIC: 4 µg/mL (≈ 5.34 µM)
Streptococcus pneumoniae [38]
  MIC: > 64 µg/mL
Streptococcus pneumoniae [39]
  MIC: > 64 µg/mL
Streptococcus pneumoniae [40]
  MIC: > 64 µg/mL
Streptococcus pneumoniae [41]
  MIC: > 64 µg/mL
Streptococcus pneumoniae [42]
  MIC: 16 µg/mL (≈ 21.4 µM)
Streptococcus pneumoniae [43]
  MIC: 2 µg/mL (≈ 2.67 µM)
Streptococcus pneumoniae [44]
  MIC: 8 µg/mL (≈ 10.7 µM)
Streptococcus pneumoniae [45]
  MIC: 4 µg/mL (≈ 5.34 µM)
Streptococcus pneumoniae [46]
  MIC: 8 µg/mL (≈ 10.7 µM)
Streptococcus pneumoniae [47]
  MIC: 8 µg/mL (≈ 10.7 µM)
Streptococcus pneumoniae [48]
  MIC: 4 µg/mL (≈ 5.34 µM)
